Laboratory results from ChEMBL document CHEMBL1149813, “Synthesis of 6-amino-1,4-dihydropyridines that prevent calcium overload and neuronal death” (2008).

Columns and labels:
SH-SY5Y [1] = assay: Neuroprotective activity against human SH-SY5Y cells assessed as reduction in K+-induced LDH release at 0.3 uM relative to control; assay type: functional; design: scale not given: the % may be the effect or the level left
Outline: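 SH-SY5Y neuroblastoma cells maintained in DMEM with 10% FCS at 37 °C in 5% CO2, used at passages 3–16. Cells treated before confluence in serum-free DMEM. Cell death from Ca2+ overload induced by 70 mM K+, read as LDH release. Compounds tested at 0.3 (unit as printed); nimodipine as reference. Means ± SEM, at least three cultures in quadruplicate.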

SH-SY5Y [2] = assay: Neuroprotective activity against human SH-SY5Y cells assessed as reduction in H2O2-induced LDH release at 0.3 uM relative to control; assay type: functional; design: scale not given: the % may be the effect or the level left
SH-SY5Y [3] = assay: Blockade of high K+-induced increase in calcium uptake in human SH-SY5Y cells at 0.3 uM relative to control; assay type: functional
SH-SY5Y [4] = assay: Neuroprotective activity against free radical-induced cell death in human SH-SY5Y cells at 0.3 uM in presence of H2O2 relative to control
SH-SY5Y [5] = assay: Neuroprotective activity against calcium overload-induced cell death in human SH-SY5Y cells at 0.3 uM in presence of K+ relative to control; assay type: functional
Outline: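 SH-SY5Y cells (passages 3–16 after thawing) were grown in DMEM with 10% FCS, glutamine and penicillin/streptomycin at 37 °C in 5% CO2. They were treated with compound before confluence in serum-free DMEM and challenged with 70 mM K+. Read-out was the reduction in the increase of LDH released, relative to a drug-free control. Means ± SEM from at least three cultures in quadruplicate.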

CCOC(=O)C1=C(C)NC(N)=C(C#N)C1c1ccncc1 (stereo not given)
Activity (SH-SY5Y [1]): 70.5% | Activity (SH-SY5Y [2]): 66.7% | Activity (SH-SY5Y [3]): 32.6% | Activity (SH-SY5Y [4]): 46.7% | Activity (SH-SY5Y [5]): 43.3%

Cc1ccc(C2C(C#N)=C(N)NC3=C2C(=O)CC(C)(C)C3)cc1 (stereo not given)
Activity (SH-SY5Y [1]): 68.4% | Activity (SH-SY5Y [2]): 88.6% | Activity (SH-SY5Y [3]): 28.6% | Activity (SH-SY5Y [4]): 14.9% | Activity (SH-SY5Y [5]): 44.4%

CC1(C)CC(=O)C2=C(C1)NC(N)=C(C#N)C2c1ccncc1 (stereo not given)
Activity (SH-SY5Y [1]): 71.4% | Activity (SH-SY5Y [2]): 77.7% | Activity (SH-SY5Y [3]): 50.4% | Activity (SH-SY5Y [4]): 29.1% | Activity (SH-SY5Y [5]): 39.5%

COc1ccc(C2C(C#N)=C(N)NC3=C2C(=O)CC(C)(C)C3)cc1 (stereo not given)
Activity (SH-SY5Y [1]): 69.3% | Activity (SH-SY5Y [2]): 77.8% | Activity (SH-SY5Y [3]): 12.6% | Activity (SH-SY5Y [4]): 29% | Activity (SH-SY5Y [5]): 43.2%

CC1(C)CC(=O)C2=C(C1)NC(N)=C(C#N)C2c1ccc(F)cc1 (stereo not given)
Activity (SH-SY5Y [1]): 69.9% | Activity (SH-SY5Y [2]): 75.4% | Activity (SH-SY5Y [3]): 63.9% | Activity (SH-SY5Y [4]): 32.4% | Activity (SH-SY5Y [5]): 42.3%

CCOC(=O)C1=C(C)NC(N)=C(C#N)C1c1ccc(OC)c(OC)c1 (stereo not given)
Activity (SH-SY5Y [1]): 80.5% | Activity (SH-SY5Y [2]): 70.2% | Activity (SH-SY5Y [3]): 21.8% | Activity (SH-SY5Y [4]): 40.8% | Activity (SH-SY5Y [5]): 31.2%

CC1(C)CC(=O)C2=C(C1)NC(N)=C(C#N)C2c1ccccc1 (stereo not given)
Activity (SH-SY5Y [1]): 61.2% | Activity (SH-SY5Y [2]): 84.2% | Activity (SH-SY5Y [3]): 20.8% | Activity (SH-SY5Y [4]): 20.6% | Activity (SH-SY5Y [5]): 54.7%

CCOC(=O)C1=C(C)NC(N)=C(C#N)C1c1ccc([N+](=O)[O-])cc1 (stereo not given)
Activity (SH-SY5Y [1]): 68.9% | Activity (SH-SY5Y [2]): 83.4% | Activity (SH-SY5Y [3]): 17.6% | Activity (SH-SY5Y [4]): 23.1% | Activity (SH-SY5Y [5]): 45.7%

CCOC(=O)C1=C(C)NC(N)=C(C#N)C1c1ccccc1OC (stereo not given)
Activity (SH-SY5Y [1]): 78.2% | Activity (SH-SY5Y [2]): 88.4% | Activity (SH-SY5Y [3]): 24.3% | Activity (SH-SY5Y [4]): 15% | Activity (SH-SY5Y [5]): 31.5%

CCOC(=O)C1=C(C)NC(N)=C(C#N)C1c1cccc(OC)c1 (stereo not given)
Activity (SH-SY5Y [1]): 77.9% | Activity (SH-SY5Y [2]): 86.1% | Activity (SH-SY5Y [3]): 25% | Activity (SH-SY5Y [4]): 27.7% | Activity (SH-SY5Y [5]): 32.1%

CCOC(=O)C1=C(C)NC(N)=C(C#N)C1c1cccc([N+](=O)[O-])c1 (stereo not given)
Activity (SH-SY5Y [1]): 79.4% | Activity (SH-SY5Y [2]): 84.5% | Activity (SH-SY5Y [3]): 27.8% | Activity (SH-SY5Y [4]): 21.2% | Activity (SH-SY5Y [5]): 30.3%

CCOC(=O)C1=C(C)NC(N)=C(C#N)C1c1ccccc1 (stereo not given)
Activity (SH-SY5Y [1]): 76.26% | Activity (SH-SY5Y [2]): 86.7% | Activity (SH-SY5Y [3]): 34.03% | Activity (SH-SY5Y [4]): 17.3% | Activity (SH-SY5Y [5]): 34.1%

CCOC(=O)C1=C(C)NC(N)=C(C#N)C1c1ccc(F)cc1 (stereo not given)
Activity (SH-SY5Y [1]): 72.8% | Activity (SH-SY5Y [2]): 82.2% | Activity (SH-SY5Y [3]): 7.2% | Activity (SH-SY5Y [4]): 24.7% | Activity (SH-SY5Y [5]): 39.8%

CCOC(=O)C1=C(C)NC(N)=C(C#N)C1c1ccccc1C(F)(F)F (stereo not given)
Activity (SH-SY5Y [1]): 72.11% | Activity (SH-SY5Y [2]): 78.6% | Activity (SH-SY5Y [3]): 30.4% | Activity (SH-SY5Y [4]): 28.2% | Activity (SH-SY5Y [5]): 40.2%

CCOC(=O)C1=C(C)NC(N)=C(C#N)C1c1cccnc1 (stereo not given)
Activity (SH-SY5Y [1]): 70.5% | Activity (SH-SY5Y [2]): 84.5% | Activity (SH-SY5Y [3]): 14.1% | Activity (SH-SY5Y [4]): 21.2% | Activity (SH-SY5Y [5]): 43.4%

CCOC(=O)C1=C(C)NC(N)=C(C#N)C1c1ccc(-c2ccccc2)cc1 (stereo not given)
Activity (SH-SY5Y [1]): 90.9% | Activity (SH-SY5Y [2]): 80.3% | Activity (SH-SY5Y [3]): 23.9% | Activity (SH-SY5Y [4]): 26.2% | Activity (SH-SY5Y [5]): 12.9%

CCOC(=O)C1=C(C)NC(N)=C(C#N)C1c1ccc(OC)cc1 (stereo not given)
Activity (SH-SY5Y [1]): 89.9% | Activity (SH-SY5Y [2]): 77.7% | Activity (SH-SY5Y [3]): 11.8% | Activity (SH-SY5Y [4]): 31.3% | Activity (SH-SY5Y [5]): 14.4%

CCOC(=O)C1=C(C)NC(N)=C(C#N)C1c1ccc(C)cc1 (stereo not given)
Activity (SH-SY5Y [1]): 72.3% | Activity (SH-SY5Y [2]): 69.7% | Activity (SH-SY5Y [3]): 16.9% | Activity (SH-SY5Y [4]): 42.4% | Activity (SH-SY5Y [5]): 40.8%

CCOC(=O)C1=C(C)NC(N)=C(C#N)C1c1ccccc1[N+](=O)[O-] (stereo not given)
Activity (SH-SY5Y [1]): 71.11% | Activity (SH-SY5Y [2]): 98.8% | Activity (SH-SY5Y [3]): 16.1% | Activity (SH-SY5Y [4]): 1.6% | Activity (SH-SY5Y [5]): 42.6%

COCCOC(=O)C1=C(C)NC(C)=C(C(=O)OC(C)C)C1c1cccc([N+](=O)[O-])c1 (stereo not given) [NIMODIPINE]
Activity (SH-SY5Y [1]): 75% | Activity (SH-SY5Y [2]): 75.4% | Activity (SH-SY5Y [3]): 45.5% | Activity (SH-SY5Y [4]): 36.03% | Activity (SH-SY5Y [5]): 35.9%
